The values that follow come from ChEMBL document CHEMBL3352460, “Synthesis and biological evaluation of novel biaryl type α-noscapine congeners” (Bioorg Med Chem Lett, 2014).

Common to all, as to assay type: functional, cell-based
One assay relates to HeLa. Briefly: Antiproliferative activity against human HeLa cells after 72 hrs by MTS assay. In short, it runs like this:
(§1)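 Cells grown in medium with L-glutamine, 10% fetal bovine serum and 1% penicillin/streptomycin, seeded at 5 × 10³ cells per well, then exposed for 72 h to a rising concentration series. Proliferation read by MTS reagent: 3 h incubation, absorbance at 490 nm. IC50 given as mean ± S.D. of three separate experiments.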
On the technique in general: Formazan colour is commonly taken as a measure of viable cells.

Assay [1] concerns MCF7. Briefly: Antiproliferative activity against human MCF7 cells after 72 hrs by MTS assay. The following applies: MCF7, 72 h. The procedure, abridged: as §1
Assay [2] concerns MCF7. Kind of assay: Induction of apoptosis in human MCF7 cells assessed as fragmented nuclei at 25 uM after 72 hrs by DAPI staining-based fluorescence analysis. The procedure, abridged:
(§2)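 MCF-7 cells (2 × 10³) grown on poly-L-lysine-coated coverslips, treated at 25 µM for 72 h. Then fixed in cold methanol, washed in PBS, stained with DAPI and mounted. Nuclei imaged by fluorescence microscopy; apoptosis scored by nuclear condensation, membrane blebs and apoptotic bodies.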

In the next assay the test system is A549. Kind of assay: Antiproliferative activity against human A549 cells after 72 hrs by MTS assay. The following applies: A549, 72 h. The procedure, abridged: as §1
In assay [3] the test system is MCF7. Kind of assay: Induction of apoptosis in human MCF7 cells assessed as condensed chromatin at 25 uM after 72 hrs by DAPI staining-based fluorescence analysis. The procedure, abridged:
as §2

The structures appear in SMILES notation. pIC50: −log10 of the molar value. Activity calls are given as the source filed them. The rule behind the calls is not given here.

Usually pIC50 stands for the negative decadic logarithm of the IC50, by convention in mol/L. Low readings indicate a high IC50, high ones a low IC50. Regarding `C=Cc1ccc(-c2c3c(c(OC)c4c2OCO4)[C@H]([C@H]2OC(=O)c4c2ccc(OC)c4OC)N(C)CC3)cc1`, the figures for the pIC50 with HeLa, in the assay with MCF7 [1] and in the assay with A549 were 4.69, 4.46 and 4.37, respectively. Further, the result in the assay on MCF7 [2] and with MCF7 [3] was Active.

With `CCOC(=O)c1cc(-c2c3c(c(OC)c4c2OCO4)[C@H]([C@H]2OC(=O)c4c2ccc(OC)c4OC)N(C)CC3)ccc1Cl`, the pIC50 is 5.05 in the assay with HeLa, 4.73 with MCF7 [1] and 4.47 with A549. Besides, the result in the assay on MCF7 [2] and in the assay on MCF7 [3] was Active.

For `COc1ccc2c(c1OC)C(=O)O[C@@H]2[C@H]1c2c(c(-c3cccc(NC(C)=O)c3)c3c(c2OC)OCO3)CCN1C`, the pIC50 was 5.04 with HeLa, 4.75 in the assay with MCF7 [1] and 4.49 in the assay on A549. For the same compound, the result in the assay on MCF7 [2] and with MCF7 [3] was Active.

Take `CCOC(=O)c1ccc(-c2c3c(c(OC)c4c2OCO4)[C@H]([C@H]2OC(=O)c4c2ccc(OC)c4OC)N(C)CC3)cc1`: the figures for the negative-log IC50 (pIC50) in the assay with HeLa, in the assay with MCF7 [1] and with A549 were 4.67, 4.39 and 4.27, respectively. Moreover, the outcome with MCF7 [2] and in the assay with MCF7 [3] was Active.

Consider `COc1ccc2c(c1OC)C(=O)O[C@@H]2[C@H]1c2c(c(-c3ccc(C(F)(F)F)cc3)c3c(c2OC)OCO3)CCN1C`, for which the pIC50 in the assay on HeLa was 4.64; with MCF7 [1] it was 4.38; with A549, 4.24.

On to `COc1ccc2c(c1OC)C(=O)O[C@@H]2[C@H]1c2c(cc3c(c2OC)OCO3)CCN1C` [NOSCAPINE], for which the pIC50 with HeLa was 4.62; in the assay on MCF7 [1], 4.37; with A549, 4.20.

For the compound `COc1ccc2c(c1OC)C(=O)O[C@@H]2[C@H]1c2c(c(-c3cccnc3)c3c(c2OC)OCO3)CCN1C`, the figures for the pIC50 with HeLa, with MCF7 [1] and in the assay on A549 were 5.05, 4.78 and 4.50, respectively.
